Hits are enriched below; roughly 3.1% of the tested compounds scored in any of these assays.
Ecoli rRNA inh – selective bacterial rRNA inhibition in E. coli; GFP signal change (wild-type ribosome), % (no concentration beside the values); E. coli WT GFP vs humanized-ribosome RFP mutants, fluorescence, 24 h; hits give low values; DMSO median 0, no signal -100; 350,000 tested, 1.6% active; AID 720706;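 active = significant combined selectivity score with lowered wild-type GFP, culture density cut under 30%, mutant RFP and density less affected; inactive = any of these conditions unmet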
Env fusion inh – blocks HIV Env-driven cell-cell fusion; AID 651610; 360,000 tested, 1.1% active; HeLa-JRFL Env/CEM21 cell fusion, luciferase; inhibition, % at 12.3 µM;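 active = mean replicate inhibition score of at least 50 and every replicate individually at or above 50; inconclusive = only one of the two criteria met; inactive = mean below 50 and not all replicates reaching 50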
Cneo AK release – causes C. neoformans cell lysis; 360,000 tested, 0.2% active; lysis activity, % at 15 µM; adenylate kinase release luminescence, 4 h; normalised: neutral wells 0, clomiphene wells 100;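 active = mean lysis activity across replicates of at least 80%, whatever share of replicates individually reach that level; inactive = mean lysis activity below 80%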
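Test system: log-phase Cryptococcus neoformans yeast cells; Quantity: yeast cell density of 5 × 10^6 cells/mL; Buffer or medium: YPD; Doses: single compound concentration per well; Timing: 4 h at 37 °C static, read 1 h later; Measured by: AK luminescence; Read-out basis: lysis from increased AK signal; Control set: Clomiphene as positive control.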
INS-1E GSIS act – GLuc luminescence reporter in INS-1E cells, primary screen for activators of glucose-dependent secretion of insulin. INS-1E GLuc reporter insulin secretion, 2-3 h. activation, % at 16.6 µM. 370,000 tested, 0.61% active. AID 743287;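 active = lowest replicate activation of at least 40%, so every replicate reaches that level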
F508del corr – CFTR F508del correction in bronchial cells; 350,000 tested, 0.36% active; CFBE cells, YFP halide quenching; stimulated with forskolin plus potentiator P3; % fluorescence drop versus neutral controls; activity (quench increase), % at 7.58 µM; AID 720511;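 active = mean added fluorescence quench of at least 8% versus neutral control, with both replicates also reaching 8%; inconclusive = only one of the mean or replicate conditions met; inactive = mean below 8% and not both replicates reaching 8%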;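 also: cells transiently co-express mutant CFTR-F508del with the halide-sensitive YFP; corrector assay measuring rescue of mutant channel to the surface after 24 h compound exposure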
miR122 inh – inhibitors of miR-122 in Huh7 cells | Huh7 miR-122 Renilla luciferase sensor, 48 h; neutral wells = 0, positive control = 100 | activation (reporter increase), % at 12.5 µM | 340,000 tested, 0.3% active;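 active = mean replicate activation score at least 90 and every replicate individually at or above 90; inconclusive = only one of the two criteria met; inactive = neither criterion met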;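 also: higher luciferase means less miR-122 activity so hits act as miR-122 inhibitors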
A number is an active result.

`C[C@H](CO)N1C[C@H](C)[C@H](CN(C)Cc2ccc(C(F)(F)F)cc2)OCCCC[C@H](C)Oc2ccc(NC(=O)c3ccccc3)cc2C1=O` gave Ecoli rRNA inh inactive, Env fusion inh inactive, Cneo AK release inactive, INS-1E GSIS act inactive, F508del corr inactive and miR122 inh inactive.
`O=C(NCc1ccccc1)C1=C[C@@H](c2csc3ccccc23)C[C@@H](OCCCCO)O1` gave Ecoli rRNA inh inactive, Env fusion inh 81.3, INS-1E GSIS act inactive and F508del corr inactive.
`COCCNC(=O)[C@@H]1[C@@H](CO)[C@@H]2Cn3c(ccc(-c4ccccc4F)c3=O)[C@H]1N2S(C)(=O)=O` gave Ecoli rRNA inh inactive, Env fusion inh inactive, Cneo AK release inactive and INS-1E GSIS act inactive.
For CCN(c1ccccc1)S(=O)(=O)c1ccc(Cl)c(NC(=O)CSc2nnc(C)s2)c1 the results were Ecoli rRNA inh -32, Env fusion inh inactive, INS-1E GSIS act inactive, F508del corr inactive and miR122 inh inactive.
`Cn1c(C(=O)N2CCN(c3nc4ccccc4s3)CC2)cc2sccc21` gave Env fusion inh 71, Cneo AK release inactive, INS-1E GSIS act inactive and miR122 inh inactive.
For COc1ccc(S(=O)(=O)N(C)C[C@@H]2Oc3ccc(NC(=O)Nc4cccc5ccccc45)cc3C(=O)N([C@@H](C)CO)C[C@@H]2C)cc1 the results were Ecoli rRNA inh inactive, Env fusion inh inactive, INS-1E GSIS act inactive and F508del corr inactive.
O=C(Nc1cc(F)ccc1F)N1CC(=O)N2[C@@H](CO)[C@H](c3ccc(C#CC4CCCCC4)cc3)[C@@H]2C1 was read as Ecoli rRNA inh inactive, INS-1E GSIS act inactive and F508del corr 9.9.
`O=C(Nc1ccc(S(=O)(=O)N2CCOCC2)cc1)c1cc(-c2cc(Cl)ccc2O)n[nH]1` gave Ecoli rRNA inh -38.0, Env fusion inh inactive, INS-1E GSIS act inactive, F508del corr inactive and miR122 inh inactive.
For O=C(NC[C@H]1[C@@H](c2ccccc2)[C@H](CO)N1C(=O)Cc1cccnc1)C1CCC1 the results were Ecoli rRNA inh inactive, Cneo AK release inactive, INS-1E GSIS act inactive, F508del corr inactive and miR122 inh inactive.
CCN1/C(=C/c2ccc3cc(C)ccc3[n+]2CC)Sc2cc(C)ccc21 was read as Ecoli rRNA inh inactive, Env fusion inh inactive, Cneo AK release inactive, INS-1E GSIS act inactive, F508del corr inactive and miR122 inh inactive.
Screening COCCCNC(=O)C[C@@H]1C[C@@]2(C(=O)OC)CCCCC=C2N(Cc2ccccc2)C1=O returned Ecoli rRNA inh inactive, Env fusion inh inactive, INS-1E GSIS act inactive and F508del corr inactive.
Screening COC(=O)C1=C(C(=O)OC)[C@]2([C@H]3CCCCN[C@@H](Cc4ccccc4)C(=O)N3Cc3ccccc3)C=C[C@H]1O2 returned Ecoli rRNA inh inactive, Env fusion inh 65.2, Cneo AK release inactive, INS-1E GSIS act inactive and F508del corr inactive.
Screening CCC(=O)Nc1ccc2c(c1)C(=O)N(C)C[C@H](OC)[C@H](C)CN(CC1CC1)[C@H](C)CO2 returned Ecoli rRNA inh inactive, Cneo AK release inactive, INS-1E GSIS act inactive and F508del corr inactive.
For Cc1noc(C)c1NC(=O)N(C)C[C@@H]1Oc2c(NS(C)(=O)=O)cccc2C(=O)N([C@H](C)CO)C[C@H]1C the results were Ecoli rRNA inh inactive, Env fusion inh inactive, Cneo AK release inactive, INS-1E GSIS act inactive, F508del corr inactive and miR122 inh inactive.
CCOc1ccc(CCNS(=O)(=O)c2c(C)nc3scc(C)n3c2=O)cc1OCC was read as Ecoli rRNA inh inactive, Env fusion inh inactive, Cneo AK release inactive, INS-1E GSIS act 52.3, F508del corr inactive and miR122 inh inactive.
Screening C[C@@H]1CN([C@@H](C)CO)C(=O)c2cc(NS(=O)(=O)c3cn(C)cn3)ccc2O[C@H]1CN(C)Cc1ccc(C(=O)Nc2ccccc2N)cc1 returned Ecoli rRNA inh inactive, Cneo AK release inactive, INS-1E GSIS act inactive, F508del corr inactive and miR122 inh inactive.
Screening Cc1cc(-c2ccc(C(C)C)c(S(=O)(=O)NCc3ccco3)c2)on1 returned Ecoli rRNA inh inactive, Env fusion inh inactive, INS-1E GSIS act inactive, F508del corr inactive and miR122 inh 167.7.
For COc1ccc(-c2cc(NC=O)c3ncc(-c4ccc(OC)c(OC)c4)n3c2)cc1OC the results were Ecoli rRNA inh inactive, Env fusion inh inactive and Cneo AK release inactive.
O=C(C1CCCCC1)N1CCN(c2ccnc3cc(Cl)ccc23)CC1 was read as Env fusion inh 57, Cneo AK release inactive and F508del corr inactive.
For C[C@@H]1CN([C@@H](C)CO)C(=O)c2cc(NC(=O)c3ccccc3)ccc2O[C@@H](C)CCCCO[C@@H]1CN(C)Cc1ccc(C(F)(F)F)cc1 the results were Ecoli rRNA inh inactive, Env fusion inh inactive, Cneo AK release inactive, INS-1E GSIS act inactive, F508del corr inactive and miR122 inh inactive.
`O=C1CCCCC1Sc1nnc(-c2ccc3c(c2)OCO3)o1` (centres undefined) gave Ecoli rRNA inh inactive, Env fusion inh 68, INS-1E GSIS act inactive and F508del corr inactive.
CC(C)C#Cc1cnc2c(c1)C(=O)N([C@@H](C)CO)C[C@@H](C)[C@H](CN(C)C(=O)Nc1cc(F)ccc1F)O2 was read as Ecoli rRNA inh inactive, Env fusion inh inactive, Cneo AK release inactive, INS-1E GSIS act inactive, F508del corr inactive and miR122 inh inactive.
Screening Cc1nnc(SCC(=O)Nc2ccc3c(c2)OCO3)s1 returned Ecoli rRNA inh inactive, Env fusion inh inactive, Cneo AK release inactive, INS-1E GSIS act inactive, F508del corr inactive and miR122 inh inactive.
For COc1ccc(C(=O)Cc2ccccc2)cc1OC the results were Cneo AK release inactive, INS-1E GSIS act inactive and miR122 inh inactive.
O=C(C[C@H]1CC[C@H]2[C@@H](COC[C@@H](O)CN2C(=O)Nc2cccc(F)c2)O1)NCc1ccccc1Cl was read as Ecoli rRNA inh inactive, Cneo AK release inactive, INS-1E GSIS act inactive, F508del corr inactive and miR122 inh inactive.
O=C(/C=C/C(Cl)(Cl)Cl)Nc1ccc(Cl)cc1 was read as Ecoli rRNA inh inactive, Env fusion inh inactive, INS-1E GSIS act 170, F508del corr inactive and miR122 inh inactive.
For COc1ccc(OCC(=O)NNC(=O)CCc2ccccc2)cc1 the results were Ecoli rRNA inh inactive, Env fusion inh inactive, Cneo AK release inactive, INS-1E GSIS act inactive, F508del corr 9.8 and miR122 inh inactive.
Screening C/C=C/c1ccc([C@H]2[C@@H](CO)N(C(=O)NCCC)[C@H]2CNC(=O)C2CC2)cc1 returned Ecoli rRNA inh inactive, Cneo AK release inactive, INS-1E GSIS act inactive, F508del corr inactive and miR122 inh inactive.
`C[C@@H]1CN([C@H](C)CO)S(=O)(=O)c2ccc(C#CC3CC3)cc2O[C@H]1CN(C)CC1CCOCC1` gave Ecoli rRNA inh inactive, Env fusion inh inactive, Cneo AK release 85, INS-1E GSIS act inactive, F508del corr inactive and miR122 inh inactive.
Screening Nc1[nH]nc2ncc3cc4ccccc4nc3c12 returned Ecoli rRNA inh inactive, Env fusion inh inactive, INS-1E GSIS act inactive and F508del corr 12.
`COc1ccc(Nc2nc3cc(-c4ccsc4)sc3c(=O)n2C)cc1OC` gave Ecoli rRNA inh -21, Env fusion inh inactive, Cneo AK release inactive, INS-1E GSIS act inactive, F508del corr inactive and miR122 inh inactive.

Screening data: PubChem BioAssay, Broad Institute
